An excerpt weighted towards active compounds, which were near 3.5% of everything screened.
MrgX1 ag: human MrgX1 receptor agonism, primary screen. AID 588627. Q96LB2. B-score at 10 µM. 0.44% of 310,000 active. MrgX1-HEK293 cells, Fluo-4 calcium fluorescence, agonist mode; hits give high values;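 active = calcium response B-score plate-corrected fluorescence ratio at least 3 library SD, with starting fluorescence B-score inside 5 SD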
Target sequence (Q96LB2 whole entry, looked up): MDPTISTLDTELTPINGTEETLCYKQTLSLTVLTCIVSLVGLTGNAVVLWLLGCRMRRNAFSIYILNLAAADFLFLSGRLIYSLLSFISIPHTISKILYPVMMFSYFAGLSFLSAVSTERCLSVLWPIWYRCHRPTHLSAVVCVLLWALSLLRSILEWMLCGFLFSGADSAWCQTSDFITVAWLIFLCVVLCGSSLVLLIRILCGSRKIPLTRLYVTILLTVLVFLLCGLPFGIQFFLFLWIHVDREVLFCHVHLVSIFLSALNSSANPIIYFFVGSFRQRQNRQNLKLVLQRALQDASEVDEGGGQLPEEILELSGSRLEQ
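System: HEK293 cells stably expressing human MrgX1 receptor; Dosing: test compound in the initial addition of three; Schedule: overnight plating, then 30 min 37 °C plus 30 min room-temperature dye loading; Detection: kinetic calcium dye fluorescence, Fluo-4 NW; Controls: per-plate positive and negative controls for Z′ factor.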
MrgX1 allo act: human MrgX1 positive allosteric modulation, primary screen. Q96LB2. MrgX1-HEK293, Fluo-4 calcium flux, FDSS; hits give high values. B-score at 10 µM. 0.63% of 310,000 active;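 active = plate-corrected calcium response at least 3 library SD above typical, normal starting fluorescence, not activating the receptor alone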;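 note: compound read alongside a low EC10 to EC30 dose of BAM8-22 agonist; peak minus trough fluorescence over baseline measured at the second addition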
RGS4 inh: human RGS4 inhibition; 0.45% of 310,000 active; HEK293 M3R/RGS4 inducible, Fluo-4 calcium flux; hits give high values; triggered by carbachol at its EC20; B-score at 10 µM; AID 463165; P49798;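 active = B-score, a plate-corrected calcium signal, over three deviations above library mean, with baseline fluorescence within five deviations of library mean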;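 note: RGS4 expression induced by doxycycline in cells with stable M3 receptor; B-score is computed from the integrated fluorescence ratio over baseline after carbachol; higher B-score means a larger calcium signal and so more RGS4 inhibition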
MrgX1 antagonist: antagonists of human MrgX1 receptor | MRGX1-HEK293 calcium flux, Fluo-4, BAM8-22 antagonism; hits give low values | B-score at 10 µM | 1.3% of 310,000 active;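 active = calcium-response B-score plate-corrected more than 3 library SD below zero, starting fluorescence within 5 deviations, no agonist response on first addition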;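 note: peak minus trough fluorescence over baseline after final BAM8-22 challenge near maximal dose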
RGS4 act: potentiators or activators of RGS4 | 0.92% of 310,000 active | HEK293 M3R/inducible RGS4, carbachol calcium flux Fluo4; hits give low values | B-score at 10 µM;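 active = B-score of the integrated calcium signal more than 4 SD below the library mean, with starting fluorescence not abnormally high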;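 note: negative B-score means reduced calcium response which marks RGS4 activation or potentiation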
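Reagent: ECmax carbachol challenge; Test system: M3R-expressing HEK293 line, RGS4 induced by doxycycline; Schedule: overnight RGS4 induction, 30 min dye load 37 °C, 20 min compound RT; Detection: calcium dye Fluo4 fluorescence; Read-out: Agonist-evoked peak-minus-minimum fluorescence over baseline, integrated ratio, B score.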
RGS4 block valid: RGS4 inhibitor validation; 65% of 1,700 active; HEK293 M3R/RGS4, carbachol calcium Fluo-4 fluorescence; carbachol added at its EC20; 0 = buffer wells, 100 = carbachol control; calcium response, % at 10 µM; AID 492999; shares compounds with RGS4 inh;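 active = duplicate-averaged calcium response above the buffer-only control mean plus 5 SD of those controls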;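 note: integrated fluorescence ratio F max minus min over baseline F0; higher response in RGS4-induced cells means RGS4 inhibition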
RGS4 uninduced: non-induced cell nonspecific activity of RGS4 inhibitors; shares compounds with RGS4 inh; AID 493000; HEK293 M3R non-induced, carbachol calcium Fluo-4; submaximal (EC20) carbachol stimulus; buffer wells 0%, carbachol control wells 100%; activity (percent), % at 10 µM; 20% of 1,900 active; call rule not given here;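 note: RGS4 induction absent so cells express M3R without RGS4; higher means more calcium signal and flags a non-specific hit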
M3R basal Ca ctr: second counter-screen for RGS4 inhibitors: non-induced cells without carbachol; shares compounds with RGS4 inh; HEK293 M3R/RGS4 non-induced, Fluo-4 calcium, no carbachol; normalised: buffer wells 0%, carbachol wells 100%; calcium response (agonist-mode artifact), % at 10 µM; 22% of 1,900 active; AID 493001;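 active = duplicate-averaged calcium rise in uninduced cells above buffer wells' mean plus 5 SD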
* hit, by the source's call; i = inactive; . = no result shown.

SMILES	MrgX1 ag	MrgX1 allo act	RGS4 inh	MrgX1 antagonist	RGS4 act	RGS4 block valid	RGS4 uninduced	M3R basal Ca ctr
CC(=O)c1ccccc1NC(=O)CSc1nnc(Cc2csc(C)n2)o1	i	i	i	i	i	.	.	.
CO/C=C\C=C/c1nnn(-c2ccc(Cl)cc2)n1	i	i	7.5*	i	i	i	i	8.0%*
CCCCC1=CC2=C(c3ccco3)C(=O)C(C)(OC(=O)c3ccc(OC)cc3)C(=O)C2=CN1CC1CC1 (stereo not drawn)	i	i	i	i	i	i	i	i
Cc1ccc(C)c(-c2cc(C(=O)Nc3sc(C)c(C)c3C(N)=O)c3ccccc3n2)c1	i	i	i	i	i	.	i	7.0%*
COc1ccc2c(c1)c(C(=O)CN1CCC(C(N)=O)CC1)c(C)n2C	i	i	i	i	i	i	i	i
CCN1CCN(c2cc(SC(C)C)nc(-c3ccc(OC)cc3)n2)CC1	.	.	i	.	i	.	.	.
Cc1ccc(OCC(=O)OC(C)CN2CCCCC2)cc1 (stereo not drawn)	i	i	i	i	i	.	.	.
O=C(Cn1cnc(S(=O)(=O)N2CCCC2)c1)Nc1cccc(F)c1	i	i	i	i	i	.	.	.
O=C(O)C1CCN(S(=O)(=O)c2ccc(N3CCC(O)CC3)c([N+](=O)[O-])c2)CC1	i	i	i	i	i	.	.	.
O=C(O)c1cccc(NC(=S)NC(=O)c2ccc(-c3ccc(Cl)cc3)o2)c1	i	i	i	i	i	.	.	.
O=S(=O)(Nc1ccc(S(=O)(=O)Nc2nccs2)cc1)c1ccc2c(c1)OCCO2	i	i	i	i	i	i	i	i
COc1ccc(S(=O)(=O)NCC(=O)NCc2cc(=O)n(C)c(=O)n2C)cc1	i	i	i	i	i	.	.	.
CC1(C)Cc2ccccc2C(/C(=N\Nc2cccc(Cl)c2)C(N)=O)=N1	i	i	6.6*	i	i	16%*	i	i
COc1ccccc1N1CCN(Cc2cn[nH]c2-c2ccc(F)cc2)CC1	i	i	i	i	i	i	50%*	i
CCOC(=O)/C=C/C(=O)OCC(=O)N1CCN(C(=O)c2ccco2)CC1	i	i	5.7*	i	i	18%*	i	i
CC(=O)/C(=N/Nc1ccc([N+](=O)[O-])cc1)N1CCCc2ccccc21	i	i	i	i	i	.	.	.
CN1CCCN(c2ncnc3scc(-c4ccc(F)cc4)c23)CC1	i	i	i	i	i	.	.	.
O=C(/C=C/c1ccccc1)/C=C/c1ccccc1	i	i	6.3*	i	i	27%*	38%*	i
C=C1C(=O)[C@@]23[C@H](O)C[C@@H]4C(C)(C)CC[C@H](O)[C@@]4(C)[C@@H]2CC[C@@H]1[C@H]3O	i	i	4.9*	i	i	i	i	i
O=C(CSc1c2c(nc3cc(Cl)ccc13)CCCC2)NCCCN1CCOCC1	i	i	i	i	i	.	.	.
CC(CC(=O)Nc1ccc(S(=O)(=O)Nc2ncccn2)cc1)c1ccccc1 (stereo not drawn)	i	i	i	i	i	i	i	i
Cc1ccc(/C=c2/sc3n(c2=O)CCCN=3)o1	i	i	5.3*	i	i	i	i	12%*
CC1(C)C2CCC1(CS(=O)(=O)NCc1ccc(S(N)(=O)=O)cc1)C(=O)C2 (stereo not drawn)	i	i	i	i	i	.	.	.
CCOn1c(=O)c(-c2ccc(OC)c(OC)c2)[n+]([O-])c2ccccc21	i	i	i	i	i	i	i	i
CCCCC(NC(=O)COc1cc2c(c3oc(=O)cc(C)c13)CCC(C)(C)O2)C(=O)O (stereo not drawn)	i	i	5.7*	i	i	i	i	i

From PubChem
